From ChEMBL document CHEMBL1681711, “Discovery of a potent, orally bioavailable pyrimidine VLA-4 antagonist effective in a sheep asthma model” (Bioorg Med Chem Lett, 2011)
Activity calls are given as the source filed them. No cut-off for these calls is given here.

Columns and labels:
Integrin alpha-4/beta-1 = Integrin alpha-4/beta-1 (Homo sapiens, UniProt P05556+P13612); assay: Inhibition of integrin alpha4beta1-mediated Jurkat cell adhesion to VCAM-1 by FACS analysis; assay type: cell-based
Method in brief: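 α4β1-positive Jurkat cells were incubated with recombinant soluble VCAM-1, and binding of this ligand was measured by flow cytometry (FACS).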

[1] = Drug excretion in Sprague-Dawley rat bile at 10 mg/kg, po; assay type: ADME, organism-based; parameters: dose 10 mg/kg, route oral; details: read-out: Activity
Ovis aries [2] = assay: Antiasthamatic activity in po dosed sheep asthma model assessed as prevention of carbachol-induced early phase hyperresponsiveness; assay type: functional; details: read-out: MED
Ovis aries [3] = assay: Antiasthamatic activity in po dosed sheep asthma model assessed as prevention of carbachol-induced late phase hyperresponsiveness; assay type: functional; details: read-out: MED
[4] = Oral bioavailability in Sprague-Dawley rat at 10 mg/kg; assay type: ADME, organism-based; details: in vivo
[5] = Half life in Sprague-Dawley rat at 10 mg/kg, iv and po; assay type: ADME, organism-based; parameters: dose 10 mg/kg, route oral; details: in vivo
Method in brief: (§1)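 Male rats in each arm; the compound was given at 10 mg/kg both intravenously and orally, with parameters taken from these two arms.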

[6] = Half life in Beagle dog at 3 mg/kg, iv and 10 mg/kg, po; assay type: ADME, organism-based, Canis lupus familiaris; details: in vivo
Method in brief: (§2)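 Male dogs in each arm; the intravenous arm used 3 mg/kg and the oral arm 10 mg/kg.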

[7] = Bioavailability in cynomolgus monkey at 3 mg/kg, iv and 10 mg/kg, po; assay type: ADME, organism-based, Macaca fascicularis; details: in vivo
Method in brief: (§3)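 Male monkeys in each arm; the compound was given at 3 mg/kg intravenously and at 10 mg/kg orally.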

[8] = Clearance in Beagle dog at 3 mg/kg, iv and 10 mg/kg, po; assay type: ADME, organism-based, Canis lupus familiaris; details: in vivo; method in brief: as §2
[9] = Volume of distribution in Beagle dog at 3 mg/kg, iv and 10 mg/kg, po; assay type: ADME, organism-based, Canis lupus familiaris; details: in vivo; method in brief: as §2
[10] = Bioavailability in Beagle dog at 3 mg/kg, iv and 10 mg/kg, po; assay type: ADME, organism-based, Canis lupus familiaris; details: in vivo; method in brief: as §2
Ovis aries [11] = assay: Antiasthamatic activity in sheep asthma model assessed as prevention of carbachol-induced hyperresponsiveness at 0.3 mg/kg, po; assay type: functional, organism-based; parameters: dose 0.3 mg/kg
[12] = Clearance in cynomolgus monkey at 3 mg/kg, iv and 10 mg/kg, po; assay type: ADME, organism-based, Macaca fascicularis; details: in vivo; method in brief: as §3
Ovis aries [13] = assay: Antiasthamatic activity in sheep asthma model assessed as prevention of carbachol-induced hyperresponsiveness at 1 mg/kg, po; assay type: functional, organism-based; parameters: dose 1 mg/kg
[14] = Half life in cynomolgus monkey at 3 mg/kg, iv and 10 mg/kg, po; assay type: ADME, organism-based, Macaca fascicularis; details: in vivo; method in brief: as §3
[15] = Bioavailability in Sprague-Dawley rat at 10 mg/kg, iv and po; assay type: ADME, organism-based; details: in vivo; method in brief: as §1
Rattus norvegicus = assay: Volume of distribution in Sprague-Dawley rat at 10 mg/kg, iv and po; assay type: ADME, organism-based; parameters: dose 10 mg/kg, route oral; details: in vivo; method in brief: as §1
[16] = Volume of distribution in cynomolgus monkey at 3 mg/kg, iv and 10 mg/kg, po; assay type: ADME, organism-based, Macaca fascicularis; details: in vivo; method in brief: as §3

Chain of Integrin alpha-4/beta-1 (P05556 whole entry): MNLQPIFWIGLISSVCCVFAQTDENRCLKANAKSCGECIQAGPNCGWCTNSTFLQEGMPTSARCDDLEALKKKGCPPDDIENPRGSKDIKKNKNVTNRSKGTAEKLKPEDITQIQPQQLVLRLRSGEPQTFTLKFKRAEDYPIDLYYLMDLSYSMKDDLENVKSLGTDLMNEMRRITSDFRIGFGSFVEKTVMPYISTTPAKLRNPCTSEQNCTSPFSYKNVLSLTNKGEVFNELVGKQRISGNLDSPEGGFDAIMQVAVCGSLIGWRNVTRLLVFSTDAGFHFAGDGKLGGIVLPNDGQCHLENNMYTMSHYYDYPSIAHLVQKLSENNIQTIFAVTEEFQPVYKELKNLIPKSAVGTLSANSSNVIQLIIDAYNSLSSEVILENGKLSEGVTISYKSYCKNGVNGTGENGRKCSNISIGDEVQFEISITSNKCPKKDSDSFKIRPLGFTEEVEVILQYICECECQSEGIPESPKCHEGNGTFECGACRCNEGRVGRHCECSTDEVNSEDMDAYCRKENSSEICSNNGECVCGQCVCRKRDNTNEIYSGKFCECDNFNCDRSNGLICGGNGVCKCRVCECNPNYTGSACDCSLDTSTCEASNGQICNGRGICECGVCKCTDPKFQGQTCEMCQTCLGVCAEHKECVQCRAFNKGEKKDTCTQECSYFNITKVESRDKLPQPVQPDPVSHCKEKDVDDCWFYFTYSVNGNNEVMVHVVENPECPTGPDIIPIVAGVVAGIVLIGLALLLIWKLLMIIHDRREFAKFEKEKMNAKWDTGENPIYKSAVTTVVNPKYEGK
Chain of Integrin alpha-4/beta-1 (P13612 whole entry): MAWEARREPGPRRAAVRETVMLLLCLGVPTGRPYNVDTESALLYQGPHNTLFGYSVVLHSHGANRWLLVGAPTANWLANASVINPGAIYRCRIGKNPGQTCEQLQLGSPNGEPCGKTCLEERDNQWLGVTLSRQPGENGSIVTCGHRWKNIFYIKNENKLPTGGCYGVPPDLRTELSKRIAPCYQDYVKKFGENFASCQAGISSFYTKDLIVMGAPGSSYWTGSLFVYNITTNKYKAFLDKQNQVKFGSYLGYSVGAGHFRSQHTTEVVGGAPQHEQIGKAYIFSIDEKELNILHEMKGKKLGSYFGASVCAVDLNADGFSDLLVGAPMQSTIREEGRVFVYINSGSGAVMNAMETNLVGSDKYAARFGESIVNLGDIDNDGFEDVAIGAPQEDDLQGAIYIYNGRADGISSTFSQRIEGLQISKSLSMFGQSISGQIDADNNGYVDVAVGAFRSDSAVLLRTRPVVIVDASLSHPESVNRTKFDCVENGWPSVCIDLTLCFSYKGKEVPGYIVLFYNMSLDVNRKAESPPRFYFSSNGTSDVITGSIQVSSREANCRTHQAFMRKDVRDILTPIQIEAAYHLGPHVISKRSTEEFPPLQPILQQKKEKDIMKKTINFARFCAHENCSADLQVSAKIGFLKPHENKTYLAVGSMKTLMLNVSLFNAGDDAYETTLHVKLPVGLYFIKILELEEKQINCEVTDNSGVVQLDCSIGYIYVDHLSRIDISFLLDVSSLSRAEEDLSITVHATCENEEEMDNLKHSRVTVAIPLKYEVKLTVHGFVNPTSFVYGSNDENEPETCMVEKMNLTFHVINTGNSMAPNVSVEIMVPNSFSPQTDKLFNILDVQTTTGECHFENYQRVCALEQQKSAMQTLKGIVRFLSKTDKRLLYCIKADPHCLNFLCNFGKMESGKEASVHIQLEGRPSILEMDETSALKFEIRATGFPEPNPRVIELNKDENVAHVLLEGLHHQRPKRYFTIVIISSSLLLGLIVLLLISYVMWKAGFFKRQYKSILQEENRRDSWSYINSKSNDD

| SMILES | IC50 (Integrin alpha-4/beta-1) [µM] | other results |
| --- | --- | --- |
| Cc1ccsc1-c1cncnc1N[C@@H](Cc1ccc(OC(=O)N(C)C)cc1)C(=O)O | 0.005 | – |
| Cc1ccccc1-c1cnc(N(C)c2ccc(Cl)cc2)nc1N[C@@H](Cc1ccc(OC(=O)N(C)C)cc1)C(=O)O | 0.107 | – |
| Cc1ccccc1-c1cnc(N(C)C2CC2)nc1N[C@@H](Cc1ccc(OC(=O)N(C)C)cc1)C(=O)O | 0.02 | – |
| CN(C)C(=O)Oc1ccc(C[C@H](Nc2nc(N(C)C3CCCCC3)nc3ccccc23)C(=O)O)cc1 | 0.008 | – |
| Cc1ccccc1-c1cnc(N(C)C2CCN(C)CC2)nc1N[C@@H](Cc1ccc(OC(=O)N(C)C)cc1)C(=O)O | 0.068 | – |
| CN(C)C(=O)Oc1ccc(C[C@H](Nc2ncncc2-c2ccncc2)C(=O)O)cc1 | 0.085 | – |
| CN(C)C(=O)Oc1ccc(C[C@H](Nc2ncncc2-c2ccccc2)C(=O)O)cc1 | 0.3 | – |
| CCN(CC)c1ncc(-c2ccccc2C)c(N[C@@H](Cc2ccc(OC(=O)N(C)C)cc2)C(=O)O)n1 | 0.0057 | – |
| Cc1noc(C)c1-c1cncnc1N[C@@H](Cc1ccc(OC(=O)N(C)C)cc1)C(=O)O | < 0.001 | – |
| CN(C)C(=O)Oc1ccc(C[C@H](Nc2ncncc2-c2c(F)cccc2F)C(=O)O)cc1 | 0.027 | – |
| CCN(C)c1ncc(-c2ccccc2C)c(N[C@@H](Cc2ccc(OC(=O)N(C)C)cc2)C(=O)O)n1 | 0.0053 | – |
| CN(C)C(=O)Oc1ccc(C[C@H](Nc2ncncc2-c2ccccc2F)C(=O)O)cc1 | 0.018 | – |
| Cc1ccccc1-c1cnc(N(C)C2CCCCC2)nc1N[C@@H](Cc1ccc(OC(=O)N(C)C)cc1)C(=O)O | 0.02 | dose excreted [1]: < 3%; minimal effective dose (Ovis aries [2]): 10 mg/kg; minimal effective dose (Ovis aries [3]): 10 mg/kg; bioavailability [4]: 26% |
| CN(C)C(=O)Oc1ccc(C[C@H](Nc2ncncc2-c2cccs2)C(=O)O)cc1 | 0.016 | – |
| Cc1ccccc1-c1cnc(N2CCCCC2)nc1N[C@@H](Cc1ccc(OC(=O)N(C)C)cc1)C(=O)O | 0.032 | – |
| Cc1ccccc1-c1cnc(N(C)C2CCC2)nc1N[C@@H](Cc1ccc(OC(=O)N(C)C)cc1)C(=O)O | 0.01 | – |
| Cc1ccccc1-c1cnc(N(C)CC(C)C)nc1N[C@@H](Cc1ccc(OC(=O)N(C)C)cc1)C(=O)O | 0.007 | – |
| CN(C)C(=O)Oc1ccc(C[C@H](NC(=O)c2ccccc2)C(=O)O)cc1 | 0.13 | – |
| CCCN(CC)c1ncc(-c2ccccc2C)c(N[C@@H](Cc2ccc(OC(=O)N(C)C)cc2)C(=O)O)n1 | 0.0049 | – |
| CN(C)C(=O)Oc1ccc(C[C@H](Nc2ncncc2-c2cccc([N+](=O)[O-])c2)C(=O)O)cc1 | 0.18 | – |
| CN(C)C(=O)Oc1ccc(C[C@H](Nc2ncncc2-c2ccccc2C(F)(F)F)C(=O)O)cc1 | 0.09 | – |
| Cc1ccccc1-c1cnc(N(C)C)nc1N[C@@H](Cc1ccc(OC(=O)N(C)C)cc1)C(=O)O | 0.029 | – |
| CN(C)C(=O)Oc1ccc(C[C@H](Nc2ncncc2-c2cccnc2)C(=O)O)cc1 | 0.13 | – |
| Cc1ccccc1-c1cncnc1N[C@@H](Cc1ccc(OC(=O)N(C)C)cc1)C(=O)O | 0.025 | – |
| CN(C)C(=O)Oc1ccc(C[C@H](Nc2ncncc2-c2cccc(Cl)c2Cl)C(=O)O)cc1 | 0.077 | – |
| Cc1cc(C)c(-c2cncnc2N[C@@H](Cc2ccc(OC(=O)N(C)C)cc2)C(=O)O)c(C)c1 | 0.1 | – |
| CCN(CC)c1ncc(-c2c(C)noc2C)c(N[C@@H](Cc2ccc(OC(=O)N(C)C)cc2)C(=O)O)n1 | – | half-life [5]: 1.4 h; half-life [6]: 0.9 h; bioavailability [7]: 16%; clearance [8]: 0.404 L/h/kg; Vd [9]: 0.524 L/kg; bioavailability [10]: 59%; Activity (Ovis aries [11]): inactive; clearance [12]: 0.808 L/h/kg; Activity (Ovis aries [13]): Active; half-life [14]: 1.1 h; bioavailability [15]: 19%; Vd (Rattus norvegicus): 0.346 L/kg; Vd [16]: 1.29 L/kg |
| COc1ccccc1-c1cncnc1N[C@@H](Cc1ccc(OC(=O)N(C)C)cc1)C(=O)O | 0.016 | – |
| CN(C)C(=O)Oc1ccc(C[C@H](Nc2ncnc3ccccc23)C(=O)O)cc1 | 0.19 | – |
| CN(C)C(=O)Oc1ccc(C[C@H](Nc2ncncc2-c2ccc[nH]2)C(=O)O)cc1 | 0.075 | – |
